From ChEMBL document CHEMBL1154342, “Scaffold-based design and synthesis of potent N-type calcium channel blockers” (Bioorg Med Chem Lett, 2009) come the findings set out here.

pIC50: −log10 of the molar value. The source made the active and inactive calls. The calls are words filed in the database; no cut-off is given here.

Data set [1] is filed under the species Rattus norvegicus. The experiment in a line: Selectivity ratio of IC50 for rat Voltage-dependent L-type calcium channel to IC50 for rat N-type calcium channel. The method, boiled down: (§1)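 HEK293 cells transiently transfected with rat channel subunits and recorded 24–72 h later. Whole-cell patch clamp used barium as the charge carrier. Currents were elicited from a holding potential of −100 mV to the peak of each channel's current–voltage relation. Each compound was tested on 3–5 cells per subtype.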

In data set [2] the target is Voltage-dependent L-type calcium channel subunit beta-1/alpha-1B/alpha-2/delta-1 (Rattus norvegicus, UniProt Q02294). Nature of the data set: Blocking of rat N-type calcium channel alpha-1B/alpha-2-delta-1/beta-1b activity expressed in HEK293 cells assessed as whole cell current by whole cell patch clamp assay. Format: cell-based. The gist of the method:
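HEK293 cells transiently transfected with rat channel subunits, recorded 24–72 h post-transfection. Whole-cell patch clamp with barium as charge carrier; currents elicited from a holding potential of −100 mV to the peak of the current–voltage relation. Each compound tested on 3–5 cells; IC50 estimated.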

Data set [3] can be described thus: Blocking of rat Voltage-dependent L-type calcium channel alpha1c/alpha2delta-1/beta1b activity expressed in HEK293 cells assessed as whole cell current by whole cell patch clamp assay. Format: cell-based. The gist of the method:
as §1

Data set [4] relates to Rattus norvegicus. Nature of the data set: Apparent oral clearance in rat at 10 mg/kg, po. Conditions: in vivo.
In data set [5] the test system is Rattus norvegicus. The experiment in a line: Analgesic activity against phse 2A portion of rat formalin-induced inflammatory pain model assessed as flinches at 25 mg/kg, ip. Format: functional, organism-based. Also on record: dose 25 mg/kg. The gist of the method: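 Rat formalin inflammatory pain model with the phase IIA portion scored. Compounds were given intraperitoneally at 25 mg/kg, using 24–26 animals per group.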

Data set [6] is described as follows: Half life in rat at 2 mg/kg, iv. Also on record: dose 2 mg/kg, route intravenous. Format: ADME, organism-based. Conditions: in vivo. The method, boiled down: (§2)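 Rats given a single dose by vein (2 mg/kg) or by mouth (10 mg/kg). Plasma sampled, with AUC taken to 8 h and extrapolated to infinity. Cmax is the highest observed concentration, and Tmax is the time to it. Half-life, apparent volume of distribution, plasma clearance and oral bioavailability were also derived. Values are given as mean with standard error.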

A short description of data set [7]: Oral bioavailability in rat at 10 mg/kg, po. As to conditions: in vivo.
Data set [8] in a line: Half life in rat at 10 mg/kg, po. Conditions: in vivo.
Another data set addresses hERG (KCNH2) (Homo sapiens, UniProt Q12809). The experiment in a line: Inhibition of human ERG current at 1 uM. The method, boiled down: (§3)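 Whole-cell patch clamp of HEK cells stably expressing hERG, measuring peak tail currents. A single 1 µM application was used for the screen. The concentration–response used 0.1, 1, 3 and 10 µM against a 0.1% DMSO control, with n = 4 per concentration.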

Data set [9] has as its target Mu-type opioid receptor (Homo sapiens) (UniProt P35372). Nature of the data set: Displacement of radioligand from mu opioid receptor at 10 uM.
Data set [10] concerns the target Voltage-gated inwardly rectifying potassium channel KCNH2 (Homo sapiens, UniProt Q12809). Nature of the data set: Inhibition of human ERG current. The method, boiled down: as §3
Data set [11] addresses Cannabinoid receptor 1 (Homo sapiens) (UniProt P21554). The experiment in a line: Displacement of radioligand from cannabinoid CB1 receptor at 10 uM.
Data set [12] is described as follows: AUC (0 to infinity) in rat at 2 mg/kg, iv. Format: ADME, organism-based. More on the design: time infinity, dose 2 mg/kg, route intravenous. Conditions: plasma. The gist of the method: as §2
Data set [13] in a line: Volume of distribution at steady state in rat at 2 mg/kg, iv. Format: ADME, organism-based. More on the design: dose 2 mg/kg, route intravenous. As to conditions: in vivo, read-out: Vdss. The method, boiled down:
as §2

Data set [14] in a line: Displacement of radioligand from voltage-gated sodium channel at 10 uM.
Data set [15] in a line: Displacement of radioligand from Voltage-dependent L-type calcium channel at 10 uM.
Data set [16] is described as follows: Cmax in rat at 2 mg/kg, iv. Format: ADME, organism-based. More on the design: dose 2 mg/kg, route intravenous. As to conditions: in vivo. The method, boiled down:
as §2

Data set [17] in a line: AUC (0 to 8 hrs) in rat at 2 mg/kg, iv. Format: ADME, organism-based. Also on record: time < 8 hr, dose 2 mg/kg, route intravenous. As to conditions: plasma. The method, boiled down: as §2
A short description of data set [18]: Cmax in rat at 10 mg/kg, po. As to conditions: in vivo.
The nature of data set [19]: AUC (0 to 8 hrs) in rat at 10 mg/kg, po. Conditions: plasma.
A short description of data set [20]: AUC (0 to infinity) in rat at 10 mg/kg, po. As to conditions: plasma.

Voltage-dependent L-type calcium channel subunit beta-1/alpha-1B/alpha-2/delta-1, sequence (Q02294 whole entry): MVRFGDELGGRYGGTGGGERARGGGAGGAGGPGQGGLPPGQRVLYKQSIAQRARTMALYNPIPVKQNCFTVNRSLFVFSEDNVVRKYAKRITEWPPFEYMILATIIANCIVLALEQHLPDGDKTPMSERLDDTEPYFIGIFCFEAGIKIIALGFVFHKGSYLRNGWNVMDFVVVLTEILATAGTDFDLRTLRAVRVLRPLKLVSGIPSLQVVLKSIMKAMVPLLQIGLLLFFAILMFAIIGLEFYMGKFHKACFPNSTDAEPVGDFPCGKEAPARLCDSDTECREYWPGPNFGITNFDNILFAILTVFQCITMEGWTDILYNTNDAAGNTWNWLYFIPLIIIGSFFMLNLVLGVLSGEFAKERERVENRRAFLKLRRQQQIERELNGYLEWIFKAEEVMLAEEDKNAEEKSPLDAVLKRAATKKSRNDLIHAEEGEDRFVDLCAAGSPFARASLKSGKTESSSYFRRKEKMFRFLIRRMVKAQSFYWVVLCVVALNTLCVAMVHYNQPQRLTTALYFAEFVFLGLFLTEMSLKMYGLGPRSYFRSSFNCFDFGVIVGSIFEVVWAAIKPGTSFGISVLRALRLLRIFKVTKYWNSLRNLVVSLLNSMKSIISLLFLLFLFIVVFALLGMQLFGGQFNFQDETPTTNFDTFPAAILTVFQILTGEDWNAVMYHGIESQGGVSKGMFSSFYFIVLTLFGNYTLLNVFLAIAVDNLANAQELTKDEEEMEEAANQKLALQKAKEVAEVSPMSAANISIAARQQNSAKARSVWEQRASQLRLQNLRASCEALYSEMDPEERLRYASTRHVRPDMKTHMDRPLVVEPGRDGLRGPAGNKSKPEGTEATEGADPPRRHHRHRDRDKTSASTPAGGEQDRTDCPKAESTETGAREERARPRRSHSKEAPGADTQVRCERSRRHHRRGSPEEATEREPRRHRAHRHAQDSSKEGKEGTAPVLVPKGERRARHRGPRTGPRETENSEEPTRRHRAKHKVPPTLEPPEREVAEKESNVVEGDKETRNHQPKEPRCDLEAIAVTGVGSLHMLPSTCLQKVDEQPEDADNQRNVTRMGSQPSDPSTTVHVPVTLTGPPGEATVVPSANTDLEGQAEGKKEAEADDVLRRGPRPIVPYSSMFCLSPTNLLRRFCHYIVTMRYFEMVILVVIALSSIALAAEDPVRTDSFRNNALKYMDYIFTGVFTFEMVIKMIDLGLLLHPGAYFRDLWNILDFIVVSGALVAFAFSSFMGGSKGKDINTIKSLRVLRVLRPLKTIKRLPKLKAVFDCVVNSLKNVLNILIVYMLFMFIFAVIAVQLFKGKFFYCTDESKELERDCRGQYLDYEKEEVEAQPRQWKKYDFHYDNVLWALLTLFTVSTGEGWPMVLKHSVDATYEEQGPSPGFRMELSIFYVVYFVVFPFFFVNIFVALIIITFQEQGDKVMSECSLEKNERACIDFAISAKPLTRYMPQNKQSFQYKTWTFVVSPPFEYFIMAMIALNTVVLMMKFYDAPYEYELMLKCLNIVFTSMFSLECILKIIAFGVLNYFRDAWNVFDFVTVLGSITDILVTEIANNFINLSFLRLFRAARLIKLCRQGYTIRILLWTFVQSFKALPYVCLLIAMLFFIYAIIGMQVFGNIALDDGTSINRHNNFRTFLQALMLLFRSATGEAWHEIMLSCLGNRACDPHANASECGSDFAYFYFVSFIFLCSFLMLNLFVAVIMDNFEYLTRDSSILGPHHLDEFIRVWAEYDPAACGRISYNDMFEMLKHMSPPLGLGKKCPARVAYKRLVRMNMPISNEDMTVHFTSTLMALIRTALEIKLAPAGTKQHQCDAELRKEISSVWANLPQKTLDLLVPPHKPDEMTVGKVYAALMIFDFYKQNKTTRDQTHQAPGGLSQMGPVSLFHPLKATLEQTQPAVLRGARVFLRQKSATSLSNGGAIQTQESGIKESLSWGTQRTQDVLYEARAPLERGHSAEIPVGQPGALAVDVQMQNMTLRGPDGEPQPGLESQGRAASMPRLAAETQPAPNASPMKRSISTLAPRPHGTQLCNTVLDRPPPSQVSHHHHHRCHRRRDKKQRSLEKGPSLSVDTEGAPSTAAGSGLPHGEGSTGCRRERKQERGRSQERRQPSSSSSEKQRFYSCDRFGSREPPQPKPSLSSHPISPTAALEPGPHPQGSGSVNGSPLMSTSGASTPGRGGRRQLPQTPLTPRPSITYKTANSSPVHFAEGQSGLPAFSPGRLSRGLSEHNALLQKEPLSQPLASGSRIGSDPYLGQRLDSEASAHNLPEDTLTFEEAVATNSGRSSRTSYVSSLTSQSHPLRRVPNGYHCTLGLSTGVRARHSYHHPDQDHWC
Voltage-dependent L-type calcium channel subunit beta-1/alpha-1B/alpha-2/delta-1, sequence (P54283 whole entry partner): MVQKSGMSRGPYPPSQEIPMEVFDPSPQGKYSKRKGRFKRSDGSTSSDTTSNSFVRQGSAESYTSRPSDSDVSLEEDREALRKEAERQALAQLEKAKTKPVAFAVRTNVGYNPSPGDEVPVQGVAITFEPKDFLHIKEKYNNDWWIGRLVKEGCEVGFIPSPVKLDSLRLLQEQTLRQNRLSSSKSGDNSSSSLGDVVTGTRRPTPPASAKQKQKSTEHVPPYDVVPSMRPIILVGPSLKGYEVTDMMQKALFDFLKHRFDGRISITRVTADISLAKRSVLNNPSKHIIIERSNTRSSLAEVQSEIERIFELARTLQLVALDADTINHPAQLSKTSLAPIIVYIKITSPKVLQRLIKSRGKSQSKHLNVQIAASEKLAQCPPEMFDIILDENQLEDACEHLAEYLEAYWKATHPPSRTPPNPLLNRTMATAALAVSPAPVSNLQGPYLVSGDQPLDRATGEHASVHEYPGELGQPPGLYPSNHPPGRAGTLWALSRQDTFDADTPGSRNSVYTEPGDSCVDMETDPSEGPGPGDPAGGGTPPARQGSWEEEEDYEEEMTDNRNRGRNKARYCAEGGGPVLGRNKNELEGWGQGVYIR
Voltage-dependent L-type calcium channel subunit beta-1/alpha-1B/alpha-2/delta-1, sequence (P54290 25-944 partner limits assumed): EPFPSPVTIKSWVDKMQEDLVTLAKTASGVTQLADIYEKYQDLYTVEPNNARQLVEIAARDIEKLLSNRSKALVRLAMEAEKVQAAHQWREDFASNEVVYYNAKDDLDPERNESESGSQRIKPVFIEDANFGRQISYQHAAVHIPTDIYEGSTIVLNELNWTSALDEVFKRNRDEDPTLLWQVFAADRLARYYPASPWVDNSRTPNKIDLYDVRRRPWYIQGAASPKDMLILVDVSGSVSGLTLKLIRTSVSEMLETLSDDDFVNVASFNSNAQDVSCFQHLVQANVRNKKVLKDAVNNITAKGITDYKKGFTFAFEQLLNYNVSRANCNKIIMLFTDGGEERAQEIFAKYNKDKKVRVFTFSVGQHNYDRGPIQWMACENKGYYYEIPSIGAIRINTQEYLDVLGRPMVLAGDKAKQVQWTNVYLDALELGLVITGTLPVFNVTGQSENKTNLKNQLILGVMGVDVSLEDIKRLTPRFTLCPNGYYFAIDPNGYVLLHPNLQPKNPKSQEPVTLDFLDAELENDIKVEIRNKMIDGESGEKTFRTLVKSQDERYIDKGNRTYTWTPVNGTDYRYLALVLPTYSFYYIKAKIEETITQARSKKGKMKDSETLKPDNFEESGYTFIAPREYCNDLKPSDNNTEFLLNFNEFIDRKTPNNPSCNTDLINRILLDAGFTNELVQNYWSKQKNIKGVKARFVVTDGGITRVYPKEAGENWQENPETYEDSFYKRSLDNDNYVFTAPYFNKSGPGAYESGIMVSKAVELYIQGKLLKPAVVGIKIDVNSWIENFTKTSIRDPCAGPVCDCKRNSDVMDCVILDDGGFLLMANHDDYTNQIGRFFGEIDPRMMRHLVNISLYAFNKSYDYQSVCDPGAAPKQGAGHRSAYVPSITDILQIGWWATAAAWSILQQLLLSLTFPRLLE
Voltage-dependent L-type calcium channel subunit beta-1/alpha-1B/alpha-2/delta-1, sequence (P54290 945-1091 partner limits assumed): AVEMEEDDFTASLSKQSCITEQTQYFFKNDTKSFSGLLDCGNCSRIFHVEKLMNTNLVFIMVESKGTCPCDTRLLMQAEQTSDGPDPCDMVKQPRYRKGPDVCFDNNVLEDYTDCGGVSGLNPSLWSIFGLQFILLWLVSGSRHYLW
Cannabinoid receptor 1 (Homo sapiens), sequence (P21554 whole entry): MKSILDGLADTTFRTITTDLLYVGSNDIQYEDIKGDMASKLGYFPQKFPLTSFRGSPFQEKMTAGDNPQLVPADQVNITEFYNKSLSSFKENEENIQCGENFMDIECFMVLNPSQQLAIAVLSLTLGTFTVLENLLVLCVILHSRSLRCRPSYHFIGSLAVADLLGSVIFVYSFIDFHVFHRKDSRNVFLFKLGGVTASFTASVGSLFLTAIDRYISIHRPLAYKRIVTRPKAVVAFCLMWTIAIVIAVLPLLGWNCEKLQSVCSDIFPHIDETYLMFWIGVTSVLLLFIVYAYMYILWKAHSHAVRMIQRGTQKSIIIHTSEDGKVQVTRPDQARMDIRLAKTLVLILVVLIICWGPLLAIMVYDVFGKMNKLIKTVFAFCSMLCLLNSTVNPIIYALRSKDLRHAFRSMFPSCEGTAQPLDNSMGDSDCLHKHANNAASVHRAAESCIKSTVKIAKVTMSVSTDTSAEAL
Mu-type opioid receptor (Homo sapiens), sequence (P35372 whole entry): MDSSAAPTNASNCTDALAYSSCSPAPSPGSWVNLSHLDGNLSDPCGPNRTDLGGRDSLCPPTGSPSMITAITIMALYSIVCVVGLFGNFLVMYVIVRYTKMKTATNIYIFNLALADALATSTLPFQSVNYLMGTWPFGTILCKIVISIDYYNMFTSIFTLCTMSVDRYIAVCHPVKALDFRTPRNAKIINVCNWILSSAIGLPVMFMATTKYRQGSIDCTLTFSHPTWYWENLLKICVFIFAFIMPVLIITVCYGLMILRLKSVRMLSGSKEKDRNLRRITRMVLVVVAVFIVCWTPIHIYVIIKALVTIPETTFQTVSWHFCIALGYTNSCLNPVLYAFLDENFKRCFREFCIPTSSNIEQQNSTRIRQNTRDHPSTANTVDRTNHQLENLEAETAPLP

As to `O=C(CCCCC(c1ccccc1)c1ccccc1)N1CCN(C/C=C/c2ccccc2)CC1` (stereo in doubt; 5c) [listing 1 of 2 here], the Ratio IC50 in the data set filed under Rattus norvegicus [1] is 2.8.
As to `O=C(CCCCC(c1ccccc1)c1ccccc1)N1CCN(C/C=C/c2cccc3c2OCO3)CC1`, the pIC50 in data set [2] is 6.72.
The same measure, in the same setting: as for `c1ccc(C(CCCCCN2CCN(C(c3ccccc3)c3ccccc3)CC2)c2ccccc2)cc1`, the figure is 4.30.
Consider `Nc1ccc(/C=C/C(=O)N2CCN(C(=O)CCCCC(c3ccccc3)c3ccccc3)CC2)cc1`, for which the pIC50 is 6.82 in data set [2] and 6.08 in [3] (HEK293). In addition, in the data set listed under Rattus norvegicus [1], the Ratio IC50 was determined as 5.5.
In the case of `O=C(NC(c1ccccc1)c1ccccc1)N1CCN(C(c2ccccc2)c2ccccc2)CC1`, the negative-log IC50 (pIC50) in data set [3] (HEK293) is 5.74. In addition, the Ratio IC50 in the data set listed under Rattus norvegicus [1] is 12.
Regarding `c1ccc(C(CN2CCN(C(c3ccccc3)c3ccccc3)CC2)c2ccccc2)cc1`, the pIC50 in data set [2] was < 4.30.
`O=C(CCCCC(c1ccccc1)c1ccccc1)N1CCN(C/C=C/c2ccccc2)CC1` (stereo in doubt; 5a) [listing 1 of 2 here]: the pIC50 in data set [2] was 7.30; in data set [3] (HEK293), 6.41.
Regarding `O=C(CC(c1ccccc1)c1ccccc1)N1CCN(C(c2ccccc2)c2ccccc2)CC1` [Z160], in the data set on Rattus norvegicus [4], the CL/F was found to be 164 mL/min/kg. Moreover, the outcome (with Rattus norvegicus [5]; in [9]; in data set [11]; in [14]; in data set [15]) was Active. The values for the half-life in [6] and in data set [8] were 198 min and 126 min, respectively. In data set [7], this compound had a bioavailability of 30%. Also, the inhibition at 1 µM against hERG (KCNH2) was 24.8%. The same compound showed an IC50 in data set [10] of 7.4 µM. In addition, the values for the pIC50 in data set [2] and in data set [3] (HEK293) were 6.96 and 4.91, respectively. In addition, the AUC(0-inf) stood at 761 ng·h/mL in data set [12] and 1140 ng·h/mL in data set [20]. In addition, in [13], the Vd came to 5.79 L/kg. Moreover, the Cmax came out at 771 ng/mL in [16] and 235 ng/mL in data set [18]. Moreover, the area under the curve AUC(0-t) at 8 h is 715 ng·h/mL in data set [17] and 999 ng·h/mL in data set [19]. For the same compound, the Ratio IC50 in the data set filed under Rattus norvegicus [1] was 111.
Regarding `COc1cc(C(=O)N2CCN(C(=O)CCCCC(c3ccc(F)cc3)c3ccc(F)cc3)CC2)cc(OC)c1OC`, in data set [2], the pIC50 is 6.27.
For `c1ccc(C(CCN2CCN(C(c3ccccc3)c3ccccc3)CC2)c2ccccc2)cc1`, the negative logarithm of the IC50 (pIC50) in data set [2] is 5.30.
Consider `COc1ccc(/C=C/C(=O)N2CCN(C(=O)CCCCC(c3ccccc3)c3ccccc3)CC2)cc1`, for which the pIC50 is 7.05 in data set [2] and 6.60 in [3] (HEK293). The Ratio IC50 in the data set filed under Rattus norvegicus [1] was 2.8.
For `COc1ccc(CN2CCN(C(c3ccc(F)cc3)c3ccc(F)cc3)CC2)c(OC)c1OC` [LOMERIZINE], the pIC50 in data set [3] (HEK293) was 6.82. Further, the Ratio IC50 in the data set listed under Rattus norvegicus [1] worked out at 1.7.
In the case of `c1ccc(C(CCCN2CCN(C(c3ccccc3)c3ccccc3)CC2)c2ccccc2)cc1`, in [2], the pIC50 is 5.22.
As for `c1ccc(C(CCCCN2CCN(C(c3ccccc3)c3ccccc3)CC2)c2ccccc2)cc1`, the pIC50 in data set [2] is 4.70.
Still for that read-out and setting: as for `O=C(CCCC(c1ccccc1)c1ccccc1)N1CCN(C(c2ccccc2)c2ccccc2)CC1`, the figure is < 4.30.
Regarding `O=C(/C=C/c1cccc2c1OCO2)N1CCN(C(=O)CCCCC(c2ccccc2)c2ccccc2)CC1`, the pIC50 in data set [2] was 6.89; in [3] (HEK293) it was 6.13. The Ratio IC50 in the data set listed under Rattus norvegicus [1] turned out to be 5.7.
On to `COc1cc(C(=O)N2CCN(CCCCCC(c3ccc(F)cc3)c3ccc(F)cc3)CC2)cc(OC)c1OC`, for which, in the data set on Rattus norvegicus [4], the apparent clearance CL/F was 170 mL/min/kg. The outcome in the data set on Rattus norvegicus [5] was Active. Besides, the half-life in [6] was 300 min; in [8] it was 270 min. In [7], this compound had a bioavailability of 21%. The pIC50 in data set [2] was 6.96; in data set [3] (HEK293), 5.55. Also, the figures for the AUC(0-inf) in data set [12] and in [20] were 975 ng·h/mL and 1020 ng·h/mL, respectively. For the same compound, the Vd in data set [13] was determined as 11.7 L/kg. For the same compound, the Cmax in data set [16] stood at 462 ng/mL; in data set [18] it was 173 ng/mL. The AUC(0-t) at 8 h in [17] turned out to be 725 ng·h/mL; in [19], 753 ng·h/mL.
With `COc1cc(CN2CCN(C(=O)CCCCC(c3ccc(F)cc3)c3ccc(F)cc3)CC2)cc(OC)c1OC`, in [2], the pIC50 was 6.72.
As for `O=C(CCCCC(c1ccccc1)c1ccccc1)N1CCN(C/C=C/c2ccccc2)CC1` (stereo in doubt; 5a) [listing 2 of 2 here], in the data set listed under Rattus norvegicus [1], the Ratio IC50 was 8.
With `O=C(CCCCC(c1ccc(F)cc1)c1ccc(F)cc1)N1CCN(C/C=C/c2ccccc2)CC1`, the pIC50 is 7.05 in data set [2] and 6.92 in data set [3] (HEK293). In addition, the Ratio IC50 in the data set filed under Rattus norvegicus [1] came out at 1.3.
For `Fc1ccc(C(c2ccc(F)cc2)N2CCN(C/C=C/c3ccccc3)CC2)cc1` [FLUNARIZINE], in that order: 7.10, 6.51 and 3.9.
Turning to `COc1ccc(/C=C/CN2CCN(C(=O)CCCCC(c3ccccc3)c3ccccc3)CC2)cc1`, in [2], the pIC50 is 6.72.
Same read-out and setting: as for `O=C(CCC(c1ccccc1)c1ccccc1)N1CCN(C(c2ccccc2)c2ccccc2)CC1`, the figure is 4.64.
The same measure, in the same setting: to `O=C(CCCCC(c1ccccc1)c1ccccc1)N1CCN(C(c2ccccc2)c2ccccc2)CC1` belongs 4.30; to `O=C(C(c1ccccc1)c1ccccc1)N1CCN(C(c2ccccc2)c2ccccc2)CC1`, < 4.30.
Consider `O=C(CCCCC(c1ccccc1)c1ccccc1)N1CCN(C/C=C/c2ccccc2)CC1` (stereo in doubt; 5c) [listing 2 of 2 here], for which the pIC50 in data set [2] was 6.92; in [3] (hek293) it was 6.48.
